For assay [1], the target named is T1, Nitric oxide synthase, inducible (Mus musculus) (UniProt P29477).
T1 sequence (whole entry): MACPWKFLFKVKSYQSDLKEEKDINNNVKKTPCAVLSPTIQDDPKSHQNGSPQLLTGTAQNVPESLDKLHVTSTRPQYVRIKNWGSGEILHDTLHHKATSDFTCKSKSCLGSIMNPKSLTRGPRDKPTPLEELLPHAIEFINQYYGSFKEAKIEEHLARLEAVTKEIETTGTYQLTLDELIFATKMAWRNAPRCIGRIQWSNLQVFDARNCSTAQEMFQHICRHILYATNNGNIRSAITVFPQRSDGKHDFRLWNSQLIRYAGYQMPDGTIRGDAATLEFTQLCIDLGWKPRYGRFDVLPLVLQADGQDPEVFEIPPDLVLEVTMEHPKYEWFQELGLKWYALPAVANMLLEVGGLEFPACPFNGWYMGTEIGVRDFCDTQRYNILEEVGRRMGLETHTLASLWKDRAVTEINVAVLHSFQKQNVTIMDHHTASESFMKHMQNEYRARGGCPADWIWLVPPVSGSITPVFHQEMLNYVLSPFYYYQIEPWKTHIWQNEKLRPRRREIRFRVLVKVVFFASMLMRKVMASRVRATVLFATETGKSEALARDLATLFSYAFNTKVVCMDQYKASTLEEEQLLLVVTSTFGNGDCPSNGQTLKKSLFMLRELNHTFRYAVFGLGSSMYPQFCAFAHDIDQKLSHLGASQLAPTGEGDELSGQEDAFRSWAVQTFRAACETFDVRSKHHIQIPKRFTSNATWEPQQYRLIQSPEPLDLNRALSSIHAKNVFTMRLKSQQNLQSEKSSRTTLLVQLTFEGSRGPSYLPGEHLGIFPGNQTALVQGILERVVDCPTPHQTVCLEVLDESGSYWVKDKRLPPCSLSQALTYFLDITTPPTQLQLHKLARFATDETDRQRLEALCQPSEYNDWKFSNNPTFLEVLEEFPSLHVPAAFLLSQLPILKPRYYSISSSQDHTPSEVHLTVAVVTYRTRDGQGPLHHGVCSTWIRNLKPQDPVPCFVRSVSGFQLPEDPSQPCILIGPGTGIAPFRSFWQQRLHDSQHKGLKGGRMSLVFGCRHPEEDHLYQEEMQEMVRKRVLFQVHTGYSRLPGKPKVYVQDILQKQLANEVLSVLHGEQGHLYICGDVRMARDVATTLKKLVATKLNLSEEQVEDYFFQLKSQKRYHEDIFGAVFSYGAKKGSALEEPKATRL
Put plainly: Binding affinity to oxygenase domain of mouse iNOS at 100 uM assessed as formation of enzyme-Fe3-ImH complex by UV-visible spectra analysis.

Assay [2] concerns the target T2, Nitric oxide synthase, inducible (Mus musculus, UniProt P29477).
T2 sequence (P29477 whole entry): T1 sequence (whole entry)
Kind of assay: Inhibition of mouse recombinant iNOS expressed in Escherichia coli assessed as conversion of [gamma-14C]L-arginine to [14C]L-citrulline by radioactive assay. Put shortly:
(§1)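 CaCl2/CaM present for nNOS (S. cerevisiae) and eNOS (E. coli) but omitted for iNOS (E. coli). Citrulline separated by Dowex cation exchange, then scintillation counting.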

The target of the next assay is T3, Nitric oxide synthase 3 (Bos taurus, UniProt P29473).
T3 sequence (P29473 whole entry): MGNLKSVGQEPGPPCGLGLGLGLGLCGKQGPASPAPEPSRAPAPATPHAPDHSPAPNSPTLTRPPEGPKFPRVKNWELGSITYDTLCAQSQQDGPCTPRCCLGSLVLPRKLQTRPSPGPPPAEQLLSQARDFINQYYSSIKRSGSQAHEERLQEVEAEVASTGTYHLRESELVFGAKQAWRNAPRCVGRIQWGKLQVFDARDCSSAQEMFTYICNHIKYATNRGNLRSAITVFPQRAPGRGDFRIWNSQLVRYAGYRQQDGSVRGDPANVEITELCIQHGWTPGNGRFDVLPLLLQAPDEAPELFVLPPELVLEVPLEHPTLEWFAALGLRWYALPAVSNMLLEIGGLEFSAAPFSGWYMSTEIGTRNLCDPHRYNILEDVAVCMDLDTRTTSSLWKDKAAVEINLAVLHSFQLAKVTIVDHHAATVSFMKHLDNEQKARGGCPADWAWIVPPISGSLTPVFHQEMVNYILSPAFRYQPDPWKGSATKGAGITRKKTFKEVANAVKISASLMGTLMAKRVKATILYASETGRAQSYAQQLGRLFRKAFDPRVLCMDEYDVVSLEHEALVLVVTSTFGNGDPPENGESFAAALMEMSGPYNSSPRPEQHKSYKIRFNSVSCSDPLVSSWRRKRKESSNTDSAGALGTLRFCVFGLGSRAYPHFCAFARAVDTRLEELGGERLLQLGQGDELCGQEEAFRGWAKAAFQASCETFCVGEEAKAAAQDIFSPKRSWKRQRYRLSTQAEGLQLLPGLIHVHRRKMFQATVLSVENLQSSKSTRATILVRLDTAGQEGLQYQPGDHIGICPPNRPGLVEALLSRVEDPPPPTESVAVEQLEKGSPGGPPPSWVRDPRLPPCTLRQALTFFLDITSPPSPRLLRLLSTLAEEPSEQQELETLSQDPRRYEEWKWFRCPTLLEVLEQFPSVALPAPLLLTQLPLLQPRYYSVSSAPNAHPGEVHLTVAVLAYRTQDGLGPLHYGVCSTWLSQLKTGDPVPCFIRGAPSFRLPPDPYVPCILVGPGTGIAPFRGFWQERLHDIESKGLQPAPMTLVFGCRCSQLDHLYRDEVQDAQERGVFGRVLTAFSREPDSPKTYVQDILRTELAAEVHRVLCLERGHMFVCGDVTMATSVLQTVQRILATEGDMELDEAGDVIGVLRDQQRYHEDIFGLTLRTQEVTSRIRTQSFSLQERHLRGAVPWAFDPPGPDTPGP
Put plainly: Inhibition of bovine recombinant eNOS expressed in Escherichia coli assessed as conversion of [gamma-14C]L-arginine to [14C]L-citrulline by radioactive assay. Put shortly: as §1

For another assay, the target named is Nitric oxide synthase 1 (Rattus norvegicus, UniProt P29476). Put plainly: Inhibition of rat recombinant nNOS expressed in Saccharomyces cerevisiae assessed as conversion of [gamma-14C]L-arginine to [14C]L-citrulline by radioactive assay. In a few lines:
as §1

In assay [3] the target is T2, Nitric oxide synthase, inducible. Kind of assay: Inhibition of mouse recombinant iNOS expressed in Escherichia coli assessed as NADPH consumption after 2 mins by spectrophotometry. In a few lines: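 Murine iNOS from E. coli (15–50 nM final) in 50 mM Hepes pH 7.4 with 5 mM DTT, 100 µM CaCl2, 200 µM NADPH, 10 µM H4B, 100 µM L-arginine and 100 µM compound. Cofactors and compound preincubated 2 min at 37 °C, enzyme added, and A340 followed for 3 min (ε 6.2 mM-1 cm-1). Given as % of 1% DMSO control NADPH oxidase rate.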

Assay [4] has the same target. Put plainly: Inhibition of mouse iNOS expressed in insect Sf9 cells by competitive binding assay.
Assay [5] has the same target. Kind of assay: Inhibition of mouse recombinant iNOS expressed in Escherichia coli assessed as conversion of [14C]L-arginine to [14C]L-citrulline by radioactive assay.

SMILES strings stand for the structures. The source made the active and inactive calls. The calls are words filed in the database; no cut-off is given here.

Sequence of Nitric oxide synthase 1 (P29476 whole entry): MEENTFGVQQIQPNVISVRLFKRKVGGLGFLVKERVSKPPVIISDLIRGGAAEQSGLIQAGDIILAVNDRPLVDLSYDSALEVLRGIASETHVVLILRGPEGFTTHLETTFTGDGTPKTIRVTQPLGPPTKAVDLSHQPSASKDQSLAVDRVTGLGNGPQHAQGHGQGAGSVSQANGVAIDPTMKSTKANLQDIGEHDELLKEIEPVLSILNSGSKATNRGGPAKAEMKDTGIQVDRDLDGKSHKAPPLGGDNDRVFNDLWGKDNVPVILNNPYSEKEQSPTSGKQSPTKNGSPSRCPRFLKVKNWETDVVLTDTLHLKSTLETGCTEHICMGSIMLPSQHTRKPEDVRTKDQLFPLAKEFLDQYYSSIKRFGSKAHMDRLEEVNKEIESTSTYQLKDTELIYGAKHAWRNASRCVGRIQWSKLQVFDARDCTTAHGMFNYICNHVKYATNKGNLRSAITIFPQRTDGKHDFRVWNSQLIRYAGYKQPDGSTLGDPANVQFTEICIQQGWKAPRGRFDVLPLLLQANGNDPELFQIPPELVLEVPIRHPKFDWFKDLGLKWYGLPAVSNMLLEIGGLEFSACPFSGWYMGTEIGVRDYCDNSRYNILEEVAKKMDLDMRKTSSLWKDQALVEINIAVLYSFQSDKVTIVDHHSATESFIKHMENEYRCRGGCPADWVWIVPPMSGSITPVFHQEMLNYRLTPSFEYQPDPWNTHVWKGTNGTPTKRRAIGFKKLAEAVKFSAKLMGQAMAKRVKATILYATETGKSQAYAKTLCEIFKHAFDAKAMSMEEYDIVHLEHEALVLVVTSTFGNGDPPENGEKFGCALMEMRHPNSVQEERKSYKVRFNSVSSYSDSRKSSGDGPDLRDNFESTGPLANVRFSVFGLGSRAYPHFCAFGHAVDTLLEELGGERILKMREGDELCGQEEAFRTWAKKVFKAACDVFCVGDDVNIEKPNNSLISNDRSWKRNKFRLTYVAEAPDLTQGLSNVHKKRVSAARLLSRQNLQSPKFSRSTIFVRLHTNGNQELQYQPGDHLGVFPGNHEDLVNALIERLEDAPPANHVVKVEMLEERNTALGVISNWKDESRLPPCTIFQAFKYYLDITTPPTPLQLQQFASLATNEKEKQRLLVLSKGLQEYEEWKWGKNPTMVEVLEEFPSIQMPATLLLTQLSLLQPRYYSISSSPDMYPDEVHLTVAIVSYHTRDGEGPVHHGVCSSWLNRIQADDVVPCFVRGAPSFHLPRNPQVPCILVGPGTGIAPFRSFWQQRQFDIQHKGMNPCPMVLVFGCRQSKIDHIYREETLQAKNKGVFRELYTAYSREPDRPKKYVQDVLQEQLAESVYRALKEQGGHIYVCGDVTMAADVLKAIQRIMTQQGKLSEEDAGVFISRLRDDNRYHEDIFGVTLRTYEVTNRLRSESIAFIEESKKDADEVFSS

For the compound `COc1ccc(C(=O)C2CN=C3C=C(C)C=CN3C2)cc1F.[O-][Cl+3]([O-])([O-])O` (stereo not drawn), the outcome in assay [1] was Active.
On the same count and under the same terms, then `O=C(c1ccc(Cl)c(Cl)c1)C1CN=C2C=CC=CN2C1.[O-][Cl+3]([O-])([O-])O` (stereo not drawn), with “Active”.
For `CC1=CC2=NCC(C(=O)c3ccc(-c4ccc(Br)cc4)cc3)CN2C(C)=C1` (stereo not drawn), the IC50 in assay [2] was determined as 120 µM; at Nitric oxide synthase 3 it was 188 µM.
As to `CC1=CC2=NCC(C(=O)c3ccc(-c4ccc(C#N)cc4)cc3)CN2C=C1.Cl` (stereo not drawn), the IC50 in assay [2] was determined as 50 µM; on Nitric oxide synthase 1 it was 128 µM; at Nitric oxide synthase 3, 12 µM; in assay [3], 11 µM. In assay [1], the result was Active.
In the case of `CC1=CC2=NCC(C(=O)c3ccc(OCc4ccc(Cl)cc4)cc3)CN2C=C1.[O-][Cl+3]([O-])([O-])O` (stereo not drawn), at Nitric oxide synthase 3, the concentration for half-maximal inhibition (IC50) is 12 µM.
On to `CC1=CC=CC2=NCC(C(=O)c3ccc(F)cc3)CN12.[O-][Cl+3]([O-])([O-])O` (stereo not drawn), for which, in assay [1], the result was Active.
Compound `COc1ccc(-c2ccc(C(=O)C3CN=C4C=C(C)C=CN4C3)cc2)cc1.Cl` (stereo not drawn) showed a Ki in assay [4] of 15 µM. Besides, the IC50 in assay [2] was 18 µM; at Nitric oxide synthase 1 it was 87 µM; at Nitric oxide synthase 3 it was 60 µM. Further, the result in assay [1] was Active.
As for `CC1=CC2=NCC(C(=O)c3ccc4cc(C)ccc4c3)CN2C=C1.[O-][Cl+3]([O-])([O-])O` (stereo not drawn), the affinity in assay [4], expressed as Ki, was 23 µM. In addition, in assay [2], the concentration for half-maximal inhibition (IC50) was 29 µM. In assay [1], the result was Active.
Turning to `CC1=CC2=NCC(C(=O)c3ccc4cc(C)ccc4c3)CN2C(C)=C1.[O-][Cl+3]([O-])([O-])O` (stereo not drawn), the figures for the IC50 (in assay [2]; at Nitric oxide synthase 1; on Nitric oxide synthase 3) were 35 µM, 60 µM and 53 µM, respectively. Also, the result in assay [1] was Active.
Regarding `N=C(NCCC[C@H](N)C(=O)O)N[N+](=O)[O-]`, in assay [1], the outcome was Active.
Consider `CC1=CC2=NCC(C(=O)c3ccc(-c4ccc(Br)cc4)cc3)CN2C=C1.[O-][Cl+3]([O-])([O-])O` (stereo not drawn), for which the IC50 in assay [5] and in assay [2] was 28 µM each time. In assay [4], this compound returned a Ki of 14 µM. The outcome in assay [1] was Active.

Usually IC50 stands for the concentration needed to halve the response being measured. In general, Ki refers to the dissociation constant of the complex between target and ligand, obtained from inhibition or displacement.

Values taken from ChEMBL document CHEMBL1152488, “Synthesis and evaluation of pyrido[1,2-a]pyrimidines as inhibitors of nitric oxide synthases” (Eur J Med Chem, 2009).
